The M2OR odorant receptor database
Where a chain is given by its changes, count along the chain named.

Experiments:
Conditions in all cases: stereoisomer not certain
OR51B5 (Homo sapiens) = molecular target: T1, OR51B5 (Homo sapiens) (UniProt Q9H339)
T1 sequence (whole entry): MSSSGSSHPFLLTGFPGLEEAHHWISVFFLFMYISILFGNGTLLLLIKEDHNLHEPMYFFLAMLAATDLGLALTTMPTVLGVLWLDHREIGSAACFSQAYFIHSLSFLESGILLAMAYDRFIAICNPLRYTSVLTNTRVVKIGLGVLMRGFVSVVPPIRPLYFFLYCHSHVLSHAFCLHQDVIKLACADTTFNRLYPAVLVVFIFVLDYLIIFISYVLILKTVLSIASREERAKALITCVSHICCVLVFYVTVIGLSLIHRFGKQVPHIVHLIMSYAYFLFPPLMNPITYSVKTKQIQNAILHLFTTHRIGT
In short: (§1)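 Assay methods differ from source to source, frequently being transient luciferase assays in mammalian cell lines. For each receptor–molecule pair, the label responsive (active) applies when the original authors judged the measured signal statistically different from baseline, and non-responsive (inactive) applies otherwise.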

OR4S2 (Homo sapiens) = molecular target: T2, OR4S2 (Homo sapiens) (UniProt Q8NH73)
T2 sequence (whole entry): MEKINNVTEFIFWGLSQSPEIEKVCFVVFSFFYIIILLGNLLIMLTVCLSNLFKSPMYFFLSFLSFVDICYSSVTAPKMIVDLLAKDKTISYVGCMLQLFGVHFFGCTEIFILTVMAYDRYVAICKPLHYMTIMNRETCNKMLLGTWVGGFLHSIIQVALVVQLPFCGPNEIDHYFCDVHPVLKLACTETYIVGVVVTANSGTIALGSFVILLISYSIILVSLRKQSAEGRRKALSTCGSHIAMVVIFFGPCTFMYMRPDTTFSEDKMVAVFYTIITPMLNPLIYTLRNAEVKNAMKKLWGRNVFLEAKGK
In short: as §1

OR4X1 (Homo sapiens) = molecular target: T3, OR4X1 (Homo sapiens) (UniProt Q8NH49)
T3 sequence (whole entry): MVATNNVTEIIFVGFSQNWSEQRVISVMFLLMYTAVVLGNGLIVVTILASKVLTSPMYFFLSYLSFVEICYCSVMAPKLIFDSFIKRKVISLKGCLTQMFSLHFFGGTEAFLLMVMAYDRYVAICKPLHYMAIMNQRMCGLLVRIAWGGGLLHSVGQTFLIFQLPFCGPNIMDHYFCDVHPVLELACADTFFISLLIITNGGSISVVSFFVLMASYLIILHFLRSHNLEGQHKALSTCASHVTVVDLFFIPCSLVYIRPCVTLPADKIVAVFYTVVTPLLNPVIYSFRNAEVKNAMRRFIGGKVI
In short: as §1

OR4X2 (Homo sapiens) = molecular target: T4, OR4X2 (Homo sapiens) (UniProt Q8NGF9)
T4 sequence (whole entry): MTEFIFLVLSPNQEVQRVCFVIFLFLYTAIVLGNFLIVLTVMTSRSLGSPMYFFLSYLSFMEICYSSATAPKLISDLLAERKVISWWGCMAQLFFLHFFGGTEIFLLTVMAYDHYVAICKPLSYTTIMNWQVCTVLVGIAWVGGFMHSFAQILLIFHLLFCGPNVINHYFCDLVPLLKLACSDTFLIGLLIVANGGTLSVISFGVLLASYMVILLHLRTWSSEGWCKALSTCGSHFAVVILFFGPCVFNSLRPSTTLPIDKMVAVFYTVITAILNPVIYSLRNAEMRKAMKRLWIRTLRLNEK
In short: as §1

OR51A2 (Homo sapiens) = molecular target: T5, OR51A2 (Homo sapiens) (UniProt Q8NGJ7)
T5 sequence (whole entry): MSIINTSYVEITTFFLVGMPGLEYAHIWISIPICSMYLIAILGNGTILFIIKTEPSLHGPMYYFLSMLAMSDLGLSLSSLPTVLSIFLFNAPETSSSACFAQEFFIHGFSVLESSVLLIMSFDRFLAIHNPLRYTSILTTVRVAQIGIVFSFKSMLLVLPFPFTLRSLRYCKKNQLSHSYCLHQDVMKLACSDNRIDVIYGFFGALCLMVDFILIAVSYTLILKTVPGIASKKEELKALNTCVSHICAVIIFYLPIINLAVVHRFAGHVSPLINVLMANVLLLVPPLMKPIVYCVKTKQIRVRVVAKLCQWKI
In short: as §1

OR51A4 (Homo sapiens) = molecular target: T6, OR51A4 (Homo sapiens) (UniProt Q8NGJ6)
T6 sequence (whole entry): T5 sequence (whole entry) with G59E, T94I, S97N, S167N, P227L, E235Q, G267R, M288T, K289N, W311R
In short: as §1

OR51A7 (Homo sapiens) = molecular target: T7, OR51A7 (Homo sapiens) (UniProt Q8NH64)
T7 sequence (whole entry): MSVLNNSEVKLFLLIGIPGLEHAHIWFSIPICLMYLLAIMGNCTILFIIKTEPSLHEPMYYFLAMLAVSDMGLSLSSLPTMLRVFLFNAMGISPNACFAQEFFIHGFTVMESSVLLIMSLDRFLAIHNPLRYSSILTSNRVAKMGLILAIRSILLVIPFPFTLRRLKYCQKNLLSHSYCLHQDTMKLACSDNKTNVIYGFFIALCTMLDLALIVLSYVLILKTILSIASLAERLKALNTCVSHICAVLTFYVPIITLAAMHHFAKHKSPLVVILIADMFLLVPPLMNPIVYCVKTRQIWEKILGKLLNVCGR
In short: as §1

OR51B2 (Homo sapiens) = molecular target: T8, OR51B2 (Homo sapiens) (UniProt Q9Y5P1)
T8 sequence (whole entry): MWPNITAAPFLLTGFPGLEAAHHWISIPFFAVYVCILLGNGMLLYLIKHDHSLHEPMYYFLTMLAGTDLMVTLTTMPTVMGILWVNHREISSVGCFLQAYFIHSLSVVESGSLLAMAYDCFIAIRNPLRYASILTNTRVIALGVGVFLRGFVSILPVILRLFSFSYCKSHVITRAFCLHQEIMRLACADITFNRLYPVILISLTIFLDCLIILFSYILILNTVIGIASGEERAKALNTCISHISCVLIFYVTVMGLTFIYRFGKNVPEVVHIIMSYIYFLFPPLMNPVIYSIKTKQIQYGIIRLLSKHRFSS
In short: as §1

OR51B4 (Homo sapiens) = molecular target: T9, OR51B4 (Homo sapiens) (UniProt Q9Y5P0)
T9 sequence (whole entry): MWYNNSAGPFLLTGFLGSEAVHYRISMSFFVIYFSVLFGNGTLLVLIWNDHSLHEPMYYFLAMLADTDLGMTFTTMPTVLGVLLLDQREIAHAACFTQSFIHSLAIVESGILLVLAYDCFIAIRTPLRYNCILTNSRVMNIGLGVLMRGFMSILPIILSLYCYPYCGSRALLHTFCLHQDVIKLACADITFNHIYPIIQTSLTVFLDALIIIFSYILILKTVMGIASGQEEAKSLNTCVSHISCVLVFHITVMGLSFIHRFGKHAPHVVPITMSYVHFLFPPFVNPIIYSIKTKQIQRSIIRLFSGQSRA
In short: as §1

OR51B6 (Homo sapiens) = molecular target: T10, OR51B6 (Homo sapiens) (UniProt Q9H340)
T10 sequence (whole entry): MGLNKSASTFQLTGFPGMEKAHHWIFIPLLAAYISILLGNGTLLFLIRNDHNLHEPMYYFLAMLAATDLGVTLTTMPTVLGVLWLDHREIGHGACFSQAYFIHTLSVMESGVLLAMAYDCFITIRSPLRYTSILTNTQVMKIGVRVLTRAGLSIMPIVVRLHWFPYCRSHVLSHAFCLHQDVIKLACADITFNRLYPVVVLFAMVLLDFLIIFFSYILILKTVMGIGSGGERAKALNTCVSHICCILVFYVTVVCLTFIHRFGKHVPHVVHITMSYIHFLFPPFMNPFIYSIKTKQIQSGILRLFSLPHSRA
In short: as §1

OR51D1 (Homo sapiens) = molecular target: T11, OR51D1 (Homo sapiens) (UniProt Q8NGF3)
T11 sequence (whole entry): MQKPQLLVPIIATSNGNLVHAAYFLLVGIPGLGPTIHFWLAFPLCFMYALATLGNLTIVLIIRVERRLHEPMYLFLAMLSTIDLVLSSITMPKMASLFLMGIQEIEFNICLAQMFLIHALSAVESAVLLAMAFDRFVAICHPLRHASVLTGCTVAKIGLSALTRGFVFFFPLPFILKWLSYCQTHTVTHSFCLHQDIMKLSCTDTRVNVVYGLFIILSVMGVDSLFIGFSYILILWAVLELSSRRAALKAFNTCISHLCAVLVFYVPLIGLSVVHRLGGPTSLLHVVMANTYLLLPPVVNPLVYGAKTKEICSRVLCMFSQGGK
In short: as §1

OR51E1 (Homo sapiens) = molecular target: T12, OR51E1 (Homo sapiens) (UniProt Q8TCB6)
T12 sequence (whole entry): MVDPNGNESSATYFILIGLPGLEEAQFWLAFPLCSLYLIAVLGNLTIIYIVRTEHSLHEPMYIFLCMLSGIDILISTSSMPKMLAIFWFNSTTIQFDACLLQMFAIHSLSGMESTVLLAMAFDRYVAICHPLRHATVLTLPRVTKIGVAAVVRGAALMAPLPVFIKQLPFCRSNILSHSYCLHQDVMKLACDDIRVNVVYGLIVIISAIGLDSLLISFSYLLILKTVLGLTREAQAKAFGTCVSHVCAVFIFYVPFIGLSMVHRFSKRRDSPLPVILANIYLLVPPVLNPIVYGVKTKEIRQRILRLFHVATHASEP
In short: as §1

OR51E2 (Homo sapiens) = molecular target: T13, OR51E2 (Homo sapiens) (UniProt Q9H255)
T13 sequence (whole entry): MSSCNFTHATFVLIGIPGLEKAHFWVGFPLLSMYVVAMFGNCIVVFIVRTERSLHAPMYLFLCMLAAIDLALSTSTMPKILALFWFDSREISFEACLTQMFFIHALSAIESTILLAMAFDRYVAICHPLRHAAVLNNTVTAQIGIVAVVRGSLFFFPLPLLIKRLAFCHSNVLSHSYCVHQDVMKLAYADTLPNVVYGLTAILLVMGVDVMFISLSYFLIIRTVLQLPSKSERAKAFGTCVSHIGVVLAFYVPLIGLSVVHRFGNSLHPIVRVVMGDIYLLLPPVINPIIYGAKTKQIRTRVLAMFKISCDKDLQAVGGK
In short: as §1

OR51F1 (Homo sapiens) = molecular target: T14, OR51F1 (Homo sapiens) (UniProt A6NGY5)
T14 sequence (whole entry): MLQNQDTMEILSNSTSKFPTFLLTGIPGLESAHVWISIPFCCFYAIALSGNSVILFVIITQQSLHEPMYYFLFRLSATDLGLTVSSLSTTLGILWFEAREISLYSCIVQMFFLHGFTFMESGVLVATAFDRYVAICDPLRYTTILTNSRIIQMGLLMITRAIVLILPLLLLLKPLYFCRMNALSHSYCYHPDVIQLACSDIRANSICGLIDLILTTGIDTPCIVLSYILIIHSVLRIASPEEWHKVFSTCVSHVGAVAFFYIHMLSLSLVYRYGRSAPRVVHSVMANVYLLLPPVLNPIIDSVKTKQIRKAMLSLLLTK
In short: as §1

OR51F2 (Homo sapiens) = molecular target: T15, OR51F2 (Homo sapiens) (UniProt Q8NH61)
T15 sequence (whole entry): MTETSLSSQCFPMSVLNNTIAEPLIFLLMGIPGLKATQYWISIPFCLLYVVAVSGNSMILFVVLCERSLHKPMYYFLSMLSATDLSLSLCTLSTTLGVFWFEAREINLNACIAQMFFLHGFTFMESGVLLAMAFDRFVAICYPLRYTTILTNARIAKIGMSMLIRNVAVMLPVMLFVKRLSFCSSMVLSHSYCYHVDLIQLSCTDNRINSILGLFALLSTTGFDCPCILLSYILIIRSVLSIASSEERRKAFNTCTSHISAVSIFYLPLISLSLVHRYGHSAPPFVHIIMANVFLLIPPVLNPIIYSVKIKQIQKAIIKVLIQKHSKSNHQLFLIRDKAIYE
In short: as §1

OR51G1 (Homo sapiens) = molecular target: T16, OR51G1 (Homo sapiens) (UniProt Q8NGK1)
T16 sequence (whole entry): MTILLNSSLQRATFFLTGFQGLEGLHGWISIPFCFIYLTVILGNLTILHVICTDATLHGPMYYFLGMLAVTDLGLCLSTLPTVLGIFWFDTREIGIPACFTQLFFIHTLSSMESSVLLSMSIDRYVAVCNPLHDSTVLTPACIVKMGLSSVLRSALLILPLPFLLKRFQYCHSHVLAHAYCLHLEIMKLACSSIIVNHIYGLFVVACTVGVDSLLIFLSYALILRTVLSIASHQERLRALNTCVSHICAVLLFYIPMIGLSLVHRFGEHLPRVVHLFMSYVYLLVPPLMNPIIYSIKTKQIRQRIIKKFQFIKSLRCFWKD
In short: as §1

OR51G2 (Homo sapiens) = molecular target: T17, OR51G2 (Homo sapiens) (UniProt Q8NGK0)
T17 sequence (whole entry): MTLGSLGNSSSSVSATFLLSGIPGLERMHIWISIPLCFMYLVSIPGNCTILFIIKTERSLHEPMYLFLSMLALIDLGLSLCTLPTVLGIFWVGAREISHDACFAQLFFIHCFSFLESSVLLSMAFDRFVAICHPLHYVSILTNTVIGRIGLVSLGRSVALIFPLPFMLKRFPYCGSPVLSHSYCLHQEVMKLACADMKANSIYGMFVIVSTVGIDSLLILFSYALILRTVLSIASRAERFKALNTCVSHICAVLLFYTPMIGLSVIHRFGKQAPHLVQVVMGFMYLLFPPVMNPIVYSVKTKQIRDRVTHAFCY
In short: as §1

OR51I1 (Homo sapiens) = molecular target: T18, OR51I1 (Homo sapiens) (UniProt Q9H343)
T18 sequence (whole entry): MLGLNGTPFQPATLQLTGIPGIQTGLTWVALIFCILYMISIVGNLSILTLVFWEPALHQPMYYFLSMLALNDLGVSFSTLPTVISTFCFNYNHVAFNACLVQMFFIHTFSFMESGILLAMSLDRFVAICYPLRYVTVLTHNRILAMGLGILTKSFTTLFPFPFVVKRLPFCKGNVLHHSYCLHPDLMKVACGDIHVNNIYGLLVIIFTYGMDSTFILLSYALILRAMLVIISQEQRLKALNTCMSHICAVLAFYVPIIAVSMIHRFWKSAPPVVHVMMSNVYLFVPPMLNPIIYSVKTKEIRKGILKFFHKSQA
In short: as §1

Measured: odorant receptor agonist call

C=C(C)C1CC=C(C)CC1 (stereo not drawn)
inactive: OR51B5 (Homo sapiens)

CCCCCCCCCCCCCCCC(=O)OCC
inactive: OR51B5 (Homo sapiens)

CCCCCCCCCCCC(=O)OCC
inactive: OR51B5 (Homo sapiens)

CCCCCCCC(=O)OC
inactive: OR51B5 (Homo sapiens)

CC(=O)O
inactive: OR51B5 (Homo sapiens)

CCCCCC(S)C(C)CO (stereo not drawn)
inactive: all assays above
